From ChEMBL document CHEMBL2177069, “Novel peptidomimetic compounds containing redox active chalcogens and quinones as potential anticancer agents” (Eur J Med Chem, 2012)

Assays:
IGROV-1 = test: Cytotoxicity against human IGROV1 cells; assay type: functional
Saccharomyces cerevisiae [1] = test: Growth inhibition of COX17-deficient Saccharomyces cerevisiae YLL009C mutant at 20 ug/disc after 24 to 48 hrs by agar diffusion assay; assay type: functional; conditions: read-out: DIZ
Procedure, shortened: (§1)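 S. cerevisiae deletion mutants or wild type grown on YPD, seeded into liquid agar medium at an optical density of 0.1. 6 mm paper discs soaked with methanolic compound solution were placed on the plates and incubated at 30 °C. Growth was checked after 1 and 2 days, and the inhibition zone diameter was recorded in mm.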

NCI-H522 = test: Cytotoxicity against human NCI-H522 cells; assay type: functional
UACC-62 = test: Cytotoxicity against human UACC62 cells; assay type: functional
SK-MEL-5 = test: Cytotoxicity against human SK-MEL-5 cells; assay type: functional
Saccharomyces cerevisiae [2] = test: Growth inhibition of wild type Saccharomyces cerevisiae BY4741 at 20 ug/disc after 24 to 48 hrs by agar diffusion assay; assay type: functional; conditions: read-out: DIZ; procedure, shortened: as §1
Hs-578T = test: Cytotoxicity against human Hs578T cells; assay type: functional
NCI-H460 = test: Cytotoxicity against human NCI-H460 cells; assay type: functional
T47D = test: Cytotoxicity against human T47D cells; assay type: functional
SF-539 = test: Cytotoxicity against human SF539 cells; assay type: functional
Saccharomyces cerevisiae [3] = test: Growth inhibition of WSC4-deficient Saccharomyces cerevisiae YHL028W mutant at 20 ug/disc 24 to 48 hrs by agar diffusion assay; assay type: functional; conditions: read-out: DIZ; procedure, shortened: as §1
Saccharomyces cerevisiae [4] = test: Growth inhibition of POS5-deficient Saccharomyces cerevisiae YPL188W mutant at 20 ug/disc after 24 to 48 hrs by agar diffusion assay; assay type: functional; conditions: read-out: DIZ; procedure, shortened: as §1
Saccharomyces cerevisiae [5] = test: Growth inhibition of PST2-deficient Saccharomyces cerevisiae YDR032C mutant at 20 ug/disc 24 to 48 hrs by agar diffusion assay; assay type: functional; conditions: read-out: DIZ; procedure, shortened: as §1
[6] = Cytotoxicity against human 786-O cells; assay type: functional
SK-MEL-2 = test: Cytotoxicity against human SK-MEL-2 cells; assay type: functional
Saccharomyces cerevisiae [7] = test: Growth inhibition of SOD1-deficient Saccharomyces cerevisiae YJR104C mutant at 20 ug/disc after 24 to 48 hrs by agar diffusion assay; assay type: functional; conditions: read-out: DIZ; procedure, shortened: as §1
Saccharomyces cerevisiae [8] = test: Growth inhibition of RCK1-deficient Saccharomyces cerevisiae YGL158W mutant at 20 ug/disc after 24 to 48 hrs by agar diffusion assay; assay type: functional; conditions: read-out: DIZ; procedure, shortened: as §1
NCI-H23 = test: Cytotoxicity against human NCI-H23 cells; assay type: functional
MCF7 = test: Cytotoxicity against human MCF7 cells; assay type: functional
NCI-H322M = test: Cytotoxicity against human NCI-H322M cells; assay type: functional
OVCAR-3 = test: Cytotoxicity against human OVCAR3 cells; assay type: functional
HOP-92 = test: Cytotoxicity against human HOP92 cells; assay type: functional
TK-10 = test: Cytotoxicity against human TK10 cells; assay type: functional
SN12C = test: Cytotoxicity against human SN12C cells; assay type: functional
HT-29 = test: Cytotoxicity against human HT-29 cells; assay type: functional
CAKI-1 = test: Cytotoxicity against human Caki1 cells; assay type: functional
HCT-116 = test: Cytotoxicity against human HCT116 cells; assay type: functional
BT-549 = test: Cytotoxicity against human BT549 cells; assay type: functional
COLO 205 = test: Cytotoxicity against human COLO205 cells; assay type: functional
SW-620 = test: Cytotoxicity against human SW620 cells; assay type: functional
HCC 2998 = test: Cytotoxicity against human HCC2998 cells; assay type: functional
A498 [9] = test: Cytotoxicity against human A498 cells after 24 hrs by MTT assay; assay type: functional, cell-based; conditions: A498, 24 h
Procedure, shortened: (§2)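 MTT assay. Cells were seeded at 50,000 cells/mL in medium with 10% fetal calf serum and grown for two days at 37 °C, 10% CO2. Serial dilutions of compound were then added for 24 h. MTT was added (final 0.5 mg/mL) for 2 h, and the formazan was pelleted, washed, dissolved in isopropanol with 0.4% HCl and read at 590 nm. IC50 is the concentration giving 50% of untreated-control absorbance, taken from dose-response curves; mean of two parallel experiments.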

A498 [10] = test: Cytotoxicity against human A498 cells; assay type: functional
SK-OV-3 = test: Cytotoxicity against human SKOV3 cells; assay type: functional
Saccharomyces cerevisiae [11] = test: Growth inhibition of GSH2-deficient Saccharomyces cerevisiae YOL049W mutant at 20 ug/disc after 24 to 48 hrs by agar diffusion assay; assay type: functional; conditions: read-out: DIZ; procedure, shortened: as §1
SNB-19 = test: Cytotoxicity against human SNB19 cells; assay type: functional
HUVEC = test: Cytotoxicity against human HUVEC cells after 24 hrs by MTT assay; assay type: cell-based; procedure, shortened: as §2
MDA-MB-231 = test: Cytotoxicity against human MDA-MB-231 cells; assay type: functional
KM12 = test: Cytotoxicity against human KM12 cells; assay type: functional

CC1=C(SCCC(=O)OC(C[Se]C2=C(C)C(=O)c3ccccc3C2=O)C(=O)NCCCCCC(=O)OCc2ccccc2)C(=O)c2ccccc2C1=O (configuration not stated)
GI50 (IGROV-1): 2.14 µM
LC50 (concentration killing 50% of cells) (IGROV-1): 53.7 µM
TGI (IGROV-1; read-out: pTGI (converted)): 14.5 µM
zone of inhibition at 20 µg/disc (Saccharomyces cerevisiae [1]): 11 mm
GI50 (NCI-H522): 3.98 µM
LC50 (NCI-H522): 44.7 µM
TGI (NCI-H522; read-out: pTGI (converted)): 15.1 µM
GI50 (UACC-62): 8.13 µM
LC50 (UACC-62): 46.8 µM
TGI (UACC-62; read-out: pTGI (converted)): 20.9 µM
GI50 (SK-MEL-5): 3.8 µM
LC50 (SK-MEL-5): 39.8 µM
TGI (SK-MEL-5; read-out: pTGI (converted)): 14.8 µM
zone of inhibition at 20 µg/disc (Saccharomyces cerevisiae [2]): 0 mm
GI50 (Hs-578T): 7.59 µM
LC50 (Hs-578T): > 100 µM
TGI (Hs-578T; read-out: pTGI (converted)): > 100 µM
GI50 (NCI-H460): 1.91 µM
LC50 (NCI-H460): 14.1 µM
TGI (NCI-H460; read-out: pTGI (converted)): 4.57 µM
GI50 (T47D): 17.8 µM
LC50 (T47D): > 100 µM
TGI (T47D; read-out: pTGI (converted)): 51.3 µM
GI50 (SF-539): 4.47 µM
LC50 (SF-539): 43.7 µM
TGI (SF-539; read-out: pTGI (converted)): 15.5 µM
zone of inhibition at 20 µg/disc (Saccharomyces cerevisiae [3]): 16 mm
zone of inhibition at 20 µg/disc (Saccharomyces cerevisiae [4]): 10 mm
zone of inhibition at 20 µg/disc (Saccharomyces cerevisiae [5]): 11 mm
GI50 ([6]; 786-0): 4.68 µM
LC50 ([6]; 786-0): 38 µM
TGI ([6]; 786-0, read-out: pTGI (converted)): 14.1 µM
GI50 (SK-MEL-2): 5.5 µM
LC50 (SK-MEL-2): 52.5 µM
TGI (SK-MEL-2; read-out: pTGI (converted)): 19.1 µM
zone of inhibition at 20 µg/disc (Saccharomyces cerevisiae [7]): 16 mm
zone of inhibition at 20 µg/disc (Saccharomyces cerevisiae [8]): 10 mm
GI50 (NCI-H23): 2.75 µM
LC50 (NCI-H23): 52.5 µM
TGI (NCI-H23; read-out: pTGI (converted)): 7.76 µM
GI50 (MCF7): 4.79 µM
LC50 (MCF7): > 100 µM
TGI (MCF7; read-out: pTGI (converted)): 29.5 µM
GI50 (NCI-H322M): 3.8 µM
LC50 (NCI-H322M): 66.1 µM
TGI (NCI-H322M; read-out: pTGI (converted)): 17.4 µM
GI50 (OVCAR-3): 5.01 µM
LC50 (OVCAR-3): 42.7 µM
TGI (OVCAR-3; read-out: pTGI (converted)): 18.2 µM
GI50 (HOP-92): 2.69 µM
LC50 (50% lethal concentration) (HOP-92): 30.9 µM
TGI (HOP-92; read-out: pTGI (converted)): 7.94 µM
GI50 (TK-10): 13.8 µM
LC50 (TK-10): 53.7 µM
TGI (TK-10; read-out: pTGI (converted)): 26.9 µM
GI50 (SN12C): 4.68 µM
LC50 (SN12C): 57.5 µM
TGI (SN12C; read-out: pTGI (converted)): 16.6 µM
GI50 (HT-29): 3.55 µM
LC50 (HT-29): 83.2 µM
TGI (HT-29; read-out: pTGI (converted)): 20.9 µM
GI50 (CAKI-1): 6.92 µM
LC50 (CAKI-1): 51.3 µM
TGI (CAKI-1; read-out: pTGI (converted)): 21.4 µM
GI50 (HCT-116): 2 µM
LC50 (HCT-116): 11.7 µM
TGI (HCT-116; read-out: pTGI (converted)): 4.57 µM
GI50 (BT-549): 3.8 µM
LC50 (BT-549): 36.3 µM
TGI (BT-549; read-out: pTGI (converted)): 12.9 µM
GI50 (COLO 205): 7.94 µM
CC50 (COLO 205; read-out: pLC50 (the source's name) (converted)): 56.2 µM
TGI (COLO 205; read-out: pTGI (converted)): 22.4 µM
GI50 (SW-620): 2.45 µM
LC50 (SW-620): 36.3 µM
TGI (SW-620; read-out: pTGI (converted)): 9.33 µM
GI50 (HCC 2998): 6.46 µM
LC50 (HCC 2998): 46.8 µM
TGI (HCC 2998; read-out: pTGI (converted)): 18.6 µM
IC50 (A498 [9]): 5 µM
GI50 (A498 [10]): 12 µM
LC50 (50% lethal concentration) (A498 [10]): > 100 µM
TGI (A498 [10]; read-out: pTGI (converted)): > 100 µM
GI50 (SK-OV-3): 7.08 µM
LC50 (SK-OV-3): 44.7 µM
TGI (SK-OV-3; read-out: pTGI (converted)): 19.5 µM
zone of inhibition at 20 µg/disc (Saccharomyces cerevisiae [11]): 10 mm
GI50 (SNB-19): 3.8 µM
LC50 (SNB-19): 40.7 µM
TGI (SNB-19; read-out: pTGI (converted)): 14.1 µM
IC50 (HUVEC): 7 µM
GI50 (MDA-MB-231): 6.76 µM
LC50 (MDA-MB-231): 55 µM
TGI (MDA-MB-231; read-out: pTGI (converted)): 21.9 µM
GI50 (KM12): 1.41 µM
LC50 (KM12): 13.8 µM
TGI (KM12; read-out: pTGI (converted)): 4.07 µM
